The text below walks through data of ChEMBL document CHEMBL2177000, “Pharmacokinetic optimization of class-selective histone deacetylase inhibitors and identification of associated candidate predictive biomarkers of hepatocellular carcinoma tumor response” (J Med Chem, 2012).

For one series, the target named is T1, Cytochrome P450 1A2 (Homo sapiens, UniProt P05177).
T1 sequence (P05177 whole entry): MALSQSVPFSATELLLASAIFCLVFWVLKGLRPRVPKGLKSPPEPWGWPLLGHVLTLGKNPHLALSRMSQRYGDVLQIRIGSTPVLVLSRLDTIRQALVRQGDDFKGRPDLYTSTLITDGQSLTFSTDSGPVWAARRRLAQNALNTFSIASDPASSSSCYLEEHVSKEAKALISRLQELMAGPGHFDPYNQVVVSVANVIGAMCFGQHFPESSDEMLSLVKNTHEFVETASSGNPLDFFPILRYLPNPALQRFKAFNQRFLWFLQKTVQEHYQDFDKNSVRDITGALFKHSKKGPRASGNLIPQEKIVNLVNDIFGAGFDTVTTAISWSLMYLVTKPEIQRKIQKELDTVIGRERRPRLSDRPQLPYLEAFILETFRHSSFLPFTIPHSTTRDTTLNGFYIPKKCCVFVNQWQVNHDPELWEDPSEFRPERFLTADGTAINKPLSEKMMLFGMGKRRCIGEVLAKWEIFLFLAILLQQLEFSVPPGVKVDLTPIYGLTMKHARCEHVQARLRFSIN
Kind of series: Inhibition of CYP1A2 in human liver microsomes in presence of NADPH by LC-MS/MS method. Type of series: ADME, Microsome.

The target in the next series is Cytochrome P450 2C19 (Homo sapiens, UniProt P33261). Briefly: Inhibition of CYP2C19 in human liver microsomes in presence of NADPH by LC-MS/MS method. It counts as ADME, Microsome.
Cytochrome P450 2C19, sequence (P33261 whole entry): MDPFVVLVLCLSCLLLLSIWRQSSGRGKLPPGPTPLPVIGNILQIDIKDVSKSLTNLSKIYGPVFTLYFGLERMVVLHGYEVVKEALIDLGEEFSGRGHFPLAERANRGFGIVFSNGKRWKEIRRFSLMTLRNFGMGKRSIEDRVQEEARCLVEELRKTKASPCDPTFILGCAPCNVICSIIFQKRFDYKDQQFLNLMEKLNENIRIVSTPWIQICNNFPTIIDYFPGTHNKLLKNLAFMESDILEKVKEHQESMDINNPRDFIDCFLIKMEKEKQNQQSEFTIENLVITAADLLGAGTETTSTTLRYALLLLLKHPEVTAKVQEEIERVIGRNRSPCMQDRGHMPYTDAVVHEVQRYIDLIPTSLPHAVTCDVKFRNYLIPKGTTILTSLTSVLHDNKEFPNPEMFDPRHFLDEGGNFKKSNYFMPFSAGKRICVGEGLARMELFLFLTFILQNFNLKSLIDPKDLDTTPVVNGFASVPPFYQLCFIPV
For a further series, the target named is Cytochrome P450 2C9 (Homo sapiens, UniProt P11712). Kind of series: Inhibition of CYP2C9 in human liver microsomes in presence of NADPH by LC-MS/MS method. It counts as ADME, Microsome.
Cytochrome P450 2C9, sequence (P11712 whole entry): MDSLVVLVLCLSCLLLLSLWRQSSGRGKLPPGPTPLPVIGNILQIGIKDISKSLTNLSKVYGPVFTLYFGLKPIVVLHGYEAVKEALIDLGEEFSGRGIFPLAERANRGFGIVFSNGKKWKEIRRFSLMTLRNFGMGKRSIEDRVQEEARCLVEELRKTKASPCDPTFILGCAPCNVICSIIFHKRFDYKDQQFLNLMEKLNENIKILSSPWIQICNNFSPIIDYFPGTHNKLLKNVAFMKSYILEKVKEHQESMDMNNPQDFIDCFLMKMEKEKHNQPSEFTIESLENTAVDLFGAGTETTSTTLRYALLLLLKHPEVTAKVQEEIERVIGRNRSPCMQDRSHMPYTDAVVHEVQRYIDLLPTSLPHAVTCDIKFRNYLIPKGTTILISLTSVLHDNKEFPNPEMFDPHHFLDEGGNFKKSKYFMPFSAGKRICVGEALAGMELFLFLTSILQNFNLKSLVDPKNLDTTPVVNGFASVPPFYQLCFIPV
In another series the target is Cytochrome P450 3A4 (Homo sapiens, UniProt P08684). Kind of series: Inhibition of CYP3A4 in human liver microsomes in presence of NADPH by LC-MS/MS method. It counts as ADME, Microsome. Background: Microsomes from liver hold many membrane-bound enzymes, among them those of drug oxidation.
Cytochrome P450 3A4, sequence (P08684 whole entry): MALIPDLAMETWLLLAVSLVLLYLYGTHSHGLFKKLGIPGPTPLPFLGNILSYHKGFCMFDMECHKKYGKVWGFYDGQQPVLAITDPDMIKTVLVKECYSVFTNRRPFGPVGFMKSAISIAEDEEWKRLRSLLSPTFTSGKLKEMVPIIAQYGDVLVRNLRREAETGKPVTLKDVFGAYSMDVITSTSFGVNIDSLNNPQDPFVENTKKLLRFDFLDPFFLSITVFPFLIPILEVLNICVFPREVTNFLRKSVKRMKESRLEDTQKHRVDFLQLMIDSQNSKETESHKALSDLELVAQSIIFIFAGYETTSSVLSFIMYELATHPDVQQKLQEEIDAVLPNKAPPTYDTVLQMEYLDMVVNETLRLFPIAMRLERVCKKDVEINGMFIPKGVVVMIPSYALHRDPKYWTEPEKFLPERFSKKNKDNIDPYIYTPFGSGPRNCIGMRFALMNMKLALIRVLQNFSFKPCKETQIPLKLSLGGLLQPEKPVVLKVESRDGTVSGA
For another series, the target named is Cytochrome P450 2D6 (Homo sapiens, UniProt P10635). Briefly: Inhibition of CYP2D6 in human liver microsomes in presence of NADPH by LC-MS/MS method. It counts as ADME, Microsome.
Cytochrome P450 2D6, sequence (P10635 whole entry): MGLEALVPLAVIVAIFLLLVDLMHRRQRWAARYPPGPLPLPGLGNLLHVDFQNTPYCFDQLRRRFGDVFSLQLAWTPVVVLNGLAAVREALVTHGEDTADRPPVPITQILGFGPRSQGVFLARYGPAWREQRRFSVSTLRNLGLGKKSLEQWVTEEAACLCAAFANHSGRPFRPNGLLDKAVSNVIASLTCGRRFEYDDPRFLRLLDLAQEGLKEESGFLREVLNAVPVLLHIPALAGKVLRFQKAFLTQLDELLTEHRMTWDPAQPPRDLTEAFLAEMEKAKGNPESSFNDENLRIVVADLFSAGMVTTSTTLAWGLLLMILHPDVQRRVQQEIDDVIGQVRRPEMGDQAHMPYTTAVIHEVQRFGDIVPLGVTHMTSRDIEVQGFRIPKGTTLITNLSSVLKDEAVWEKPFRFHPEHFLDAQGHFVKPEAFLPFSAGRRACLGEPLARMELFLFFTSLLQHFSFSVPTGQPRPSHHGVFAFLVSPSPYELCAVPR
Series [1] in a line: (§1) Oral bioavailability in BALB/C mouse at 10 mg/kg by LC-MS/MS method. The settings on record: BALB/C, in vivo. Type of series: ADME, organism-based. The procedure, abridged:
(§2)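 Bioavailability from single-dose iv (2 mg/kg, 5% DMSO/40% PEG400/55% saline) and oral gavage (10 mg/kg, 0.445% microcrystalline cellulose microsuspension) studies in BALB/C nude mice (N = 16 per arm); plasma at eight (po) or nine (iv) time points, LC-MS/MS, noncompartmental analysis.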

Series [2] in a line: Volume of distribution at steady state in BALB/C mouse at 10 mg/kg, po or 2 mg/kg, iv by LC-MS/MS method. It counts as ADME, organism-based. The arrangement: unit not given here. The settings on record: in vivo, read-out: Vdss. In a few lines: (§3)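 Single-dose PK: iv bolus 2 mg/kg in 5% DMSO/40% PEG400/55% saline and/or oral gavage 10 mg/kg as 0.445% microcrystalline cellulose microsuspension; BALB/C nude mice (15−20 g, N = 16 per arm) or male Sprague−Dawley rats (250 ± 20 g, N = 3). Blood at eight (po) or nine (iv) time points into sodium heparin, plasma by LC-MS/MS, noncompartmental analysis.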

The nature of series [3]: Clearance in BALB/C mouse at 10 mg/kg, po or 2 mg/kg, iv by LC-MS/MS method. The settings on record: in vivo. Type of series: ADME, organism-based. The procedure, abridged: (§4)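 Female-unspecified BALB/C nude mice (15−20 g, N = 16 per arm); iv bolus 2 mg/kg in 5% DMSO/40% PEG400/55% saline and/or oral gavage 10 mg/kg as 0.445% microcrystalline cellulose microsuspension. Blood sampled at nine (iv) or eight (po) time points into sodium heparin tubes; plasma by LC-MS/MS; noncompartmental analysis.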

Series [4] can be described thus: (§5) AUC in BALB/C mouse at 10 mg/kg, po or 2 mg/kg, iv by LC-MS/MS method. Type of series: ADME, organism-based, Plasma. The settings on record: BALB/C, plasma. In a few lines:
as §4

A short description of series [5]: (§6) Half life in BALB/C mouse at 10 mg/kg, po or 2 mg/kg, iv by LC-MS/MS method. It counts as ADME, organism-based. The conditions noted are these: BALB/C, in vivo. The procedure, abridged: as §4
Series [6] is described as follows: (§7) Cmax in BALB/C mouse at 10 mg/kg, po or 2 mg/kg, iv by LC-MS/MS method. Type of series: ADME, organism-based. The conditions noted are these: BALB/C, in vivo. The procedure, abridged:
as §4

A short description of series [7]: (§8) Tmax in BALB/C mouse at 10 mg/kg, po or 2 mg/kg, iv by LC-MS/MS method. Type of series: ADME, organism-based. The settings on record: BALB/C, in vivo. In a few lines: as §3
Series [8] in a line: Clearance in mouse liver microsomes at 1 uM incubated for 10 mins by LC-MS/MS method. Type of series: ADME, Microsome. In a few lines: (§9)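 Liver microsomes (human or mouse, 0.5 mg/mL) in 100 mM potassium phosphate pH 7.4 with 1 μM compound, prewarmed 10 min at 37 °C, started with NADPH (10 mM); stopped at 0, 3, 6, 9, 15, 30 min with ice-cold methanol containing tolbutamide internal standard; LC-MS/MS. Hepatic clearance (mL/min/kg) calculated from intrinsic clearance.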

A short description of series [9]: Clearance in human liver microsomes at 1 uM incubated for 10 mins by LC-MS/MS method. Type of series: ADME, Microsome. In a few lines: as §9
Series [10] deals with Histone deacetylase (Homo sapiens) (UniProt Q13547+O15379+Q9UBN7+Q92769+Q9UQL6+Q8WUI4+Q9BY41+Q96DB2+P56524+Q9UKV0+Q969S8). Kind of series: Inhibition of Class 1 histone deacetylase in human HeLa cells assessed as induction in p21 protein expression at 3 uM incubated for 16 hrs by luciferase reporter gene assay relative to HDAC inhibitor entinostat. It counts as cell-based. The arrangement: scale not given: the % may be the effect or the level left. On the technique in general: In a reporter assay the amount or activity of a reporter protein is the signal.

Series [11] concerns Mus musculus. Described as §1. It counts as ADME, organism-based. The settings on record: in vivo. The procedure, abridged: as §2
The test system of series [12] is Mus musculus. The description is as §5. The conditions noted are these: in vivo. It counts as ADME, organism-based, Plasma. The procedure, abridged: as §4
For series [13], the system named is Mus musculus. The description is as §6. Type of series: ADME, organism-based. The settings on record: in vivo. The procedure, abridged: as §4
Series [14] relates to Mus musculus. The series is described as §7. It counts as ADME, organism-based. The conditions noted are these: in vivo. In a few lines: as §4
The subject of series [15] is Mus musculus. Described as §8. It counts as ADME, organism-based. The conditions noted are these: in vivo. In a few lines:
as §3

In another series the test system is HGC-27. It counts as functional, Homo sapiens.
For another series, the system named is BGC-823. It counts as functional, Homo sapiens.
Another series relates to SGC-7901. It counts as functional, Homo sapiens.
Another series has as its system MGC-803. It counts as functional, Homo sapiens.
Another series deals with SK-HEP1. Type of series: functional, Homo sapiens.
The next series relates to Bel-7402. Type of series: functional, Homo sapiens.
The test system of a further series is SMMC-7721. It counts as functional, Homo sapiens.

The term IC50 denotes the midpoint of a concentration-inhibition curve. In general, bioavailability refers to dose-corrected exposure relative to a reference, in per cent. By AUC is commonly meant concentration integrated over time. The term half-life denotes the time in which the quantity being followed falls by half. One may read the Cmax as the maximum level reached in the sampled fluid or tissue. In general, Tmax refers to the time from dosing to the highest level. Consider `CC(C)(O)CN1C[C@H](C(=O)Nc2ccc(Cl)cc2)[C@@H](c2ccc(/C=C/C(=O)Nc3ccccc3N)cc2)C1` (racemic), for which the IC50 on Cytochrome P450 1A2 was found to be 7 µM; at Cytochrome P450 2C19 it was 7 µM; on Cytochrome P450 2C9 it was 4 µM; on Cytochrome P450 3A4, 3 µM; on Cytochrome P450 2D6, 700 nM. This compound returned a bioavailability in [1] of 100%. Also, the Vd in [2] was 3.7. Moreover, the clearance in series [3] is 33 mL/min/kg. The AUC in series [4] stood at 5650 ng·h/mL. Besides, the half-life in series [5] was 390 min. In series [6], this compound showed a Cmax of 1100 ng/mL. Further, the Tmax in series [7] was 1 h. Further, the CLhep predicted at 1 µM in [8] is 34 mL/min/kg; in [9], 14 mL/min/kg. For the same compound, the Activity in series [10] amounted to 230%.

`CN1C[C@H](C(=O)Nc2ccc(Cl)cc2)[C@@H](c2ccc(/C=C/C(=O)Nc3ccccc3N)cc2)C1` (racemic): the F with Mus musculus [11] is recorded as 75%. The compound also showed a clearance in [3] of 39 mL/min/kg. In addition, in the series with Mus musculus [12], the AUC was 2946 ng·h/mL. In addition, the t1/2 with Mus musculus [13] turned out to be 14 h. The compound further showed a Cmax with Mus musculus [14] of 324 ng/mL. In addition, in the series with Mus musculus [15], the Tmax worked out at 1 h. Also, the CLhep predicted at 1 µM in [8] was 35 mL/min/kg; in series [9] it was 5 mL/min/kg.

With `Nc1ccccc1NC(=O)c1ccc(CNC(=O)OCc2cccnc2)cc1` [ENTINOSTAT], the GI90 was more than 30 µM with HGC-27; 7.1 µM with BGC-823; 2.5 µM in the series on SGC-7901; 8.9 µM with MGC-803; 13 µM in the series on SK-HEP1; 8 µM in the series with Bel-7402. Further, the GI90 in the series on SMMC-7721 was 11 µM.
